Reference: ChEMBL document CHEMBL1127369, “Synthesis and structure-activity relationships of peptidyl alpha-keto heterocycles as novel inhibitors of prolyl endopeptidase” (J Med Chem, 1994)

molecular target: Prolyl endopeptidase (Sus scrofa, UniProt P23687); assay: In vitro inhibitory activity against prolyl endopeptidase (PEP)
Summary of the method: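 Pig kidney PEP, partially purified. Substrate Z-Gly-Pro-p-nitroanilide at 0.26 mM in dioxane with 0.2 M phosphate buffer. Inhibitor is added in DMSO over a range of concentrations, then enzyme (0.05 units/mL). Incubation 20 min at 37 °C, with p-nitroaniline read at 405 nm. IC50 (n = 3-6) is estimated from the inhibitor concentration vs activity curve.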

Sequence of Prolyl endopeptidase (P23687 whole entry): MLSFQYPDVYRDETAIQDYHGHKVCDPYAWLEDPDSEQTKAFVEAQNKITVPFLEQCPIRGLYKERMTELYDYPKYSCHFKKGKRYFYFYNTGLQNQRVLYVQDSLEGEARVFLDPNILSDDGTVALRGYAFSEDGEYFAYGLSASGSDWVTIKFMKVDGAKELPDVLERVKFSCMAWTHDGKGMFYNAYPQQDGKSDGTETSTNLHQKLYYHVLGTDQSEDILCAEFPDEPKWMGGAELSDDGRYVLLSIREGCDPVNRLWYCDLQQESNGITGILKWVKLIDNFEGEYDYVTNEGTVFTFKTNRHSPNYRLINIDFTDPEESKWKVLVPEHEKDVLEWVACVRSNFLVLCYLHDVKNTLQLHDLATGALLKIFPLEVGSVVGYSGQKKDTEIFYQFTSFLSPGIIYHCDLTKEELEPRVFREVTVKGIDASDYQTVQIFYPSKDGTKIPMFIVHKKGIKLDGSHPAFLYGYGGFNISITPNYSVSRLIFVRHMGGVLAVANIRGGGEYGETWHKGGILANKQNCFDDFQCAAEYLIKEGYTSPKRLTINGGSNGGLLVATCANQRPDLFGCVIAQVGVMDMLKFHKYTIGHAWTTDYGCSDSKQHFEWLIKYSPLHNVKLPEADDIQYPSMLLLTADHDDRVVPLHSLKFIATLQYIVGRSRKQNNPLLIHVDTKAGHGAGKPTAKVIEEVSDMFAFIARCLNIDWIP

| IC50 [nM] | SMILES |
| --- | --- |
| 5.6 | O=C(c1nc2ccccc2o1)[C@@H]1CCCN1C(=O)[C@@H]1CCCN1C(=O)CCCc1ccccc1 |
| 1090 | O=C(c1cncs1)[C@@H]1CCCN1C(=O)[C@@H]1CCCN1C(=O)CCCc1ccccc1 |
| 2020 | O=C(c1cccs1)[C@@H]1CCCN1C(=O)[C@@H]1CCCN1C(=O)OCc1ccccc1 |
| 21300 | O=C(c1ccc[nH]1)[C@@H]1CCCN1C(=O)[C@@H]1CCCN1C(=O)CCCc1ccccc1 |
| 1260 | O=C(c1cccs1)[C@@H]1CCCN1C(=O)[C@@H]1CCCN1C(=O)CCCc1ccccc1 |
| 16100 | O=C([C@@H]1CCCN1C(=O)CCCc1ccccc1)N1CCCC1C(O)c1nccs1 (some centres not stated) |
| 61 | O=C(c1cncnc1)[C@@H]1CCCN1C(=O)[C@@H]1CCCN1C(=O)CCCc1ccccc1 |
| 6.2 | O=C(c1cscn1)[C@@H]1CCCN1C(=O)[C@@H]1CCCN1C(=O)CCCc1ccccc1 |
| 5.5 | O=C(c1nc2ncccc2o1)[C@@H]1CCCN1C(=O)[C@@H]1CCCN1C(=O)CCCc1ccccc1 |
| 5 | O=C(c1nc2ccccc2s1)[C@@H]1CCCN1C(=O)[C@@H]1CCCN1C(=O)OCc1ccccc1 |
| 8.5 | O=C(c1nccs1)C1CCCN1C(=O)C1CCCN1C(=O)OCc1ccccc1 (configuration not stated) |
| 3.8 | O=C(C1=NCCS1)[C@@H]1CCCN1C(=O)[C@@H]1CCCN1C(=O)CCCc1ccccc1 |
| 9 | O=C(c1ncc[nH]1)[C@@H]1CCCN1C(=O)[C@@H]1CCCN1C(=O)CCCc1ccccc1 |
| 6.9 | O=C(c1ccccn1)[C@@H]1CCCN1C(=O)[C@@H]1CCCN1C(=O)CCCc1ccccc1 |
| 10.3 | CCOC(=O)C(=O)C1CCCN1C(=O)[C@@H]1CCCN1C(=O)CCCc1ccccc1 (some centres not stated) |
| 4 | O=C(c1nc2ccccc2s1)[C@@H]1CCCN1C(=O)[C@@H]1CCCN1C(=O)CCCc1ccccc1 |
| 2290 | O=C(c1cccnc1)[C@@H]1CCCN1C(=O)[C@@H]1CCCN1C(=O)CCCc1ccccc1 |
